This is an account of results in ChEMBL document CHEMBL3351639, “Fluorinated analogues of marsanidine, a highly α2-AR/imidazoline I1 binding site-selective hypotensive agent. Synthesis and biological activities” (Eur J Med Chem, 2014).

The Ki is a measure of affinity in units of concentration, obtained from inhibition or displacement. A lower Ki goes with higher affinity. Usually EC50 stands for the concentration giving half of the maximal effect. A lower EC50 goes with an effect from little substance.

In experiment [1] the target is T1, Alpha-2B adrenergic receptor (Homo sapiens, UniProt P18089).
T1 sequence (P18089 whole entry): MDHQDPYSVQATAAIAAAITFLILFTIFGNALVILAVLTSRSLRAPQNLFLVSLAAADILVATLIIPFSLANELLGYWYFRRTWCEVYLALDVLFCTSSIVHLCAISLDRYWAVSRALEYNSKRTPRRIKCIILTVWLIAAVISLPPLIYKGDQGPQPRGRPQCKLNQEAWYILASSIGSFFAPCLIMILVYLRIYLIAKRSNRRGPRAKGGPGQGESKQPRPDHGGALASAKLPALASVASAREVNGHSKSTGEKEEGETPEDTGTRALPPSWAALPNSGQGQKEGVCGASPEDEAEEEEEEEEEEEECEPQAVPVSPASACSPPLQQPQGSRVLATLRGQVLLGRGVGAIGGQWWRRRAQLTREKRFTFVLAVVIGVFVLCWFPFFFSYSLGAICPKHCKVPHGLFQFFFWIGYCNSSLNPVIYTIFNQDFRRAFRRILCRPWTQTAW
Description: Displacement of [3H]RS-79948-197 from human alpha2B adrenoceptor expressed in CHO-K1 cells after 45 mins by liquid scintillation counting. The class given is cell-based. An outline of the steps: (§1)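 Membranes from CHO-K1 cells stably expressing each human α2-AR subtype (6–10 µg protein). Used 0.2 nM [3H]RS-79948-197 and 8 serial dilutions of competitor in 50 mM potassium phosphate, pH 7.4. Non-specific binding defined with 100 µM oxymetazoline. Filtration, then scintillation counting. Run in duplicate, at least 3 repeats. One-site nonlinear fit; IC50 converted to Ki by Cheng-Prusoff.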
(In a radioligand displacement assay an active substance lowers the binding of a labelled ligand.)

Experiment [2] addresses T2, Alpha-2A adrenergic receptor (Homo sapiens, UniProt P08913).
T2 sequence (P08913 whole entry): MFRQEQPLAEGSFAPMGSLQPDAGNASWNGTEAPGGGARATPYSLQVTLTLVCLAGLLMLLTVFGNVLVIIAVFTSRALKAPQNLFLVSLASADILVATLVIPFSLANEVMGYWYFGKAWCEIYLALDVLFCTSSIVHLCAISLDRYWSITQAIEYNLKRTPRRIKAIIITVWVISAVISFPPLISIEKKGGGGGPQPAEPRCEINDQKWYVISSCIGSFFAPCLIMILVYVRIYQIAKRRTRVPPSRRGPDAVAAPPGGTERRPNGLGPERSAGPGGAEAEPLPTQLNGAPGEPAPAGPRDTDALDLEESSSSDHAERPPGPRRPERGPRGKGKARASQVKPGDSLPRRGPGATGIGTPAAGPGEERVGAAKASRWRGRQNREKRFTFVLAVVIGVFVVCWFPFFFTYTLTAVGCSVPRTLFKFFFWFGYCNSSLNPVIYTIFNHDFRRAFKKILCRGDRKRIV
Description: Agonist activity at human alpha2A adrenoceptor expressed in CHO-K1 cells after 30 mins by [35S]GTPgammaS binding assay. In kind it is functional, cell-based. The essentials: (§2)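 Membranes from CHO cells stably expressing human α2A-AR (5 µg protein) were incubated with 7 or 8 serial dilutions of compound and 0.1 nM [35S]GTPγS. Buffer: 25 mM Tris, 1 mM EDTA, 5 mM MgCl2, 20 mM NaCl, 1 µM GDP, 1 mM DTT, 30 µM ascorbic acid, pH 7.4. Incubation 30 min at RT, then vacuum filtration and scintillation counting. Run in duplicate, at least 3 repeats.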
In general terms: GTPγS resists hydrolysis and so accumulates on activated G proteins.

The target of experiment [3] is T3, Alpha-2A adrenergic receptor (Homo sapiens) (UniProt P08913).
T3 sequence (whole entry): T2 sequence (P08913 whole entry)
Description: Intrinsic activity at human alpha2A adrenoceptor expressed in CHO-K1 cells after 30 mins by [35S]GTPgammaS binding assay relative to norepinephrine. In kind it is functional, cell-based. An outline of the steps: as §2

Experiment [4] concerns the target T4, Alpha-2C adrenergic receptor (Homo sapiens, UniProt P18825).
T4 sequence (P18825 whole entry): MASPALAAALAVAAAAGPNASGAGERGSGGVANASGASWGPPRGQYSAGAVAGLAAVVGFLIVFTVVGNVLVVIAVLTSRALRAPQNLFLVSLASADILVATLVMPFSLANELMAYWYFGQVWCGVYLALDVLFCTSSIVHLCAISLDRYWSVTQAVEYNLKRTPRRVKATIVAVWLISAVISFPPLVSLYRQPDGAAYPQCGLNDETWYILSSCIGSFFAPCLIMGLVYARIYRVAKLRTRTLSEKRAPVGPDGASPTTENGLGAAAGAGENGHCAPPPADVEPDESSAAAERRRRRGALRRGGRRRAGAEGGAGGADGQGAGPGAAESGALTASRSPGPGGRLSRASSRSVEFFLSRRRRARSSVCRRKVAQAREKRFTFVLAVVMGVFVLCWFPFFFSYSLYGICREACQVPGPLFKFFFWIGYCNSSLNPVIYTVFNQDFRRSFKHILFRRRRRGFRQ
Put plainly: Displacement of [3H]RS-79948-197 from human alpha2C adrenoceptor expressed in CHO-K1 cells after 45 mins by liquid scintillation counting. The class given is cell-based. The essentials:
as §1

The structures appear in SMILES notation.

On to `Fc1cccc2cnn(N=C3NCCN3)c12`, for which the inhibition constant (Ki) came out at 0.158 µM in experiment [1] and 1.2 µM in experiment [4]. Also, the midpoint of the response in experiment [2], the EC50, lay at 0.2 µM. Besides, the Intrinsic activity in experiment [3] is 18%.

For `Fc1ccc2cnn(N=C3NCCN3)c2c1`, the results for the Ki in experiment [1] and in experiment [4] were 0.072 µM and 0.6 µM, respectively. Further, the concentration giving a half-maximal response (EC50) in experiment [2] is 0.0389 µM. In addition, the Intrinsic activity in experiment [3] was 5.2%.
